Experimental data of several laboratories.
Observed: binding
Tumor necrosis factor receptor superfamily member 9: Tumor necrosis factor receptor superfamily member 9 (Homo sapiens, UniProt Q07011)
MET: Hepatocyte growth factor receptor (MET, Homo sapiens, UniProt P08581)
USP7: Ubiquitin carboxyl-terminal hydrolase 7 (USP7, Homo sapiens, UniProt Q93009)

| Compound | target | method | pH | setting | Kd [µM] |
| --- | --- | --- | --- | --- | --- |
| CCCC[C@@H]1NC(=O)[C@H](Cc2ccc(O)cc2)NC(=O)[C@@H]2CCCN2C(=O)[C@H](CC(=O)O)NC(=O)[C@H](C)NC(=O)[C@H](Cc2ccccc2)NC(=O)[C@@H]2CSCCC(=O)N3CN(CN(C3)C(=O)CCSCCC(=O)N[C@@H](CC(C)(C)C)C(=O)N3CCC[C@H]3C(=O)N[C@@H](CCC(=O)O)C(=O)N[C@H](CCCCNC(=O)CCc3cn(CCOCCOCCOCCOCCOCCC(=O)N[C@H]4CSCCC(=O)N5CN6CN(C5)C(=O)CCSC[C@H](NC(=O)[C@@H](CC(=O)O)NC(=O)[C@H](Cc5cccc7ccccc57)NC(=O)[C@@H]5CCCN5C4=O)C(=O)N[C@@H](CCSC)C(=O)N[C@@H](CCCCNC(=N)N)C(=O)N[C@@H](CC(=O)O)C(=O)N[C@@H](Cc4c[nH]c5ccccc45)C(=O)N[C@@H](CO)C(=O)N[C@@H]([C@@H](C)O)C(=O)N4CCC[C@H]4C(=O)N4C[C@H](O)C[C@H]4C(=O)N[C@@H](Cc4c[nH]c5ccccc45)C(=O)N[C@H](C(N)=O)CSCCC6=O)nn3)C(=O)N3CCC[C@H]3C(=O)N[C@@H](Cc3ccc(O)cc3)C(=O)N2)C(=O)CCSCCNC1=O | Tumor necrosis factor receptor superfamily member 9 | SPR | – | – | 0.049 |
| CC(c1ccccc1Cl)n1cc(-c2cc(F)cc(F)c2)c(=O)[nH]c1=O (stereo not shown) | MET | – | – | – | 39.8 |
| CCCN1CCc2cc(OC)cc3c2[C@H]1Cc1ccc(O)c(O)c1-3 | D(2) dopamine receptor (Drd2, Rattus norvegicus, UniProt P61169) | radioligand | – | cell membranes | 0.00221 |
| CCCC[C@@H]1NC(=O)[C@H](Cc2ccc(O)cc2)NC(=O)[C@@H]2CCCN2C(=O)[C@H](CC(=O)O)NC(=O)[C@H](C)NC(=O)[C@H](Cc2ccccc2)NC(=O)[C@@H]2CSCCC(=O)N3CN(CN(C3)C(=O)CCSC[C@@H](C(=O)N[C@@H](C)C(N)=O)NC1=O)C(=O)CCSC[C@H](NC(=O)[C@H](C)NC(C)=O)C(=O)N[C@@H]([C@@H](C)CC)C(=O)N[C@@H](CCC(=O)O)C(=O)N[C@@H](CCC(=O)O)C(=O)N[C@H](CCCCNC(=O)CCc1cn(CCOCCOCCOCCOCCOCCC(=O)N[C@H]3CSCCC(=O)N4CN5CN(C4)C(=O)CCSC[C@H](NC(=O)[C@@H](CC(=O)O)NC(=O)[C@H](Cc4cccc6ccccc46)NC(=O)[C@@H]4CCCN4C3=O)C(=O)N[C@@H](CCSC)C(=O)N[C@@H](CCCCNC(=N)N)C(=O)N[C@@H](CC(=O)O)C(=O)N[C@@H](Cc3c[nH]c4ccccc34)C(=O)N[C@@H](CO)C(=O)N[C@@H]([C@@H](C)O)C(=O)N3CCC[C@H]3C(=O)N3C[C@H](O)C[C@H]3C(=O)N[C@@H](Cc3c[nH]c4ccccc34)C(=O)N[C@H](C(N)=O)CSCCC5=O)nn1)C(=O)N[C@@H](CCC(N)=O)C(=O)N[C@@H](Cc1ccc(O)cc1)C(=O)N2 | Tumor necrosis factor receptor superfamily member 9 | SPR | – | – | 0.043 |
| CC[C@H](C)[C@H](NC(=O)[C@H](CC(C)C)NC(=O)CNC(=O)[C@@H](N)CCCCN)C(=O)N[C@@H](CC(=O)O)C(=O)N[C@@H](Cc1ccc(O)cc1)C(=O)N[C@@H](Cc1ccc(O)cc1)C(=O)N[C@@H](CC(C)C)C(=O)N[C@@H](CCSC)C(=O)N1CCC[C@H]1C(=O)N[C@@H](CO)C(=O)N[C@@H](CC(C)C)C(=O)N[C@@H](CO)C(=O)N[C@H](C(=O)N[C@H](C(=O)N[C@@H](CO)C(=O)N[C@@H](CCCNC(=N)N)C(=O)N[C@@H](CO)C(=O)NCC(=O)N[C@@H](CCCCN)C(=O)O)[C@@H](C)O)[C@@H](C)O | USP7 | ITC | pH 8 | – | 25.9 |
| CC(c1ccccc1)n1cc(-c2cc(F)cc3c(C#N)n[nH]c23)c(=O)[nH]c1=O (stereo not shown) | MET | – | – | – | 0.0794 |
| CCCC[C@@H]1NC(=O)[C@H](Cc2ccc(O)cc2)NC(=O)[C@@H]2CCCN2C(=O)[C@H](CC(=O)O)NC(=O)[C@H](C)NC(=O)[C@H](Cc2ccccc2)NC(=O)[C@@H]2CSCCC(=O)N3CN(CN(C3)C(=O)CCSC[C@@H](C(=O)N[C@@H](C)C(N)=O)NC1=O)C(=O)CCSC[C@H](NC(C)=O)C(=O)N[C@@H](CC(C)(C)C)C(=O)N1CCC[C@H]1C(=O)N[C@@H](CCC(=O)O)C(=O)N[C@H](CCCCNC(=O)CCc1cn(CCOCCOCCOCCOCCOCCC(=O)NCCCC[C@H]3NC(=O)[C@H](Cc4cccc5ccccc45)NC(=O)[C@@H]4CCCN4C(=O)[C@@H](NC(C)=O)CSCCC(=O)N4CN5CN(C4)C(=O)CCSC[C@H](NC3=O)C(=O)N[C@@H](CCSC)C(=O)N[C@@H](CCCCNC(=N)N)C(=O)N[C@@H](CC(=O)O)C(=O)N[C@@H](Cc3c[nH]c4ccccc34)C(=O)N[C@@H](CO)C(=O)N[C@@H]([C@@H](C)O)C(=O)N3CCC[C@H]3C(=O)N3C[C@H](O)C[C@H]3C(=O)N[C@@H](Cc3c[nH]c4ccccc34)C(=O)N[C@H](C(N)=O)CSCCC5=O)nn1)C(=O)N1CCC[C@H]1C(=O)N[C@@H](Cc1ccc(O)cc1)C(=O)N2 | Tumor necrosis factor receptor superfamily member 9 | SPR | – | – | 0.0043 |
| Cc1n[nH]c2c(-c3cn(C(C)c4ccccc4)c(=O)[nH]c3=O)cccc12 (stereo not shown) | MET | – | – | – | 0.2 |
| CC[C@H](C)[C@H](NC(=O)[C@H](CCC(=O)O)NC(=O)[C@H](CCC(=O)O)NC(=O)[C@H](CCC(N)=O)NC(=O)[C@@H](NC(=O)[C@@H](N)CC(=O)O)[C@@H](C)CC)C(=O)N[C@@H](CC(C)C)C(=O)N[C@@H](CO)C(=O)NCC(=O)N[C@@H](CCCCN)C(=O)N[C@@H](CO)C(=O)O | USP7 | ITC | pH 8 | – | 424 |
| OC[C@H]1OC(O)[C@H](O)[C@@H](O)[C@@H]1O (stereo partly shown) | Hexokinase-4 (GCK, Homo sapiens, UniProt P35557) | stopped-flow | – | – | 5000 |
